Experimental findings from paper PMC6761749 (ACS Omega, 2019) are described below.

Experiment [1] has as its system human PBMCs. The experiment can be described thus: TNFα induction from human PBMCs. The format is cell-based. As to conditions: hPBMCs, in the dose range evaluated. The procedure, abridged: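 Donor PBMCs from healthy human whole blood were isolated on a Ficoll-Hypaque 1.077 gradient and plated at 0.5 × 10^6 cells/well in RPMI-1640 with pen/strep/glutamine and 10% heat-inactivated FBS. Test compounds (stocks 3–5 mg/mL in 2% glycerol–10% DMSO/water) were added at increasing concentrations for 24 h. Supernatant TNFα and IFNα were measured by ELISA. MEC is the lowest tested dose inducing cytokine. Values come from one of three donors.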

The target of experiment [2] is T1, human TLR7 (Homo sapiens, UniProt Q9NYK1).
T1 sequence (Q9NYK1 27-1049): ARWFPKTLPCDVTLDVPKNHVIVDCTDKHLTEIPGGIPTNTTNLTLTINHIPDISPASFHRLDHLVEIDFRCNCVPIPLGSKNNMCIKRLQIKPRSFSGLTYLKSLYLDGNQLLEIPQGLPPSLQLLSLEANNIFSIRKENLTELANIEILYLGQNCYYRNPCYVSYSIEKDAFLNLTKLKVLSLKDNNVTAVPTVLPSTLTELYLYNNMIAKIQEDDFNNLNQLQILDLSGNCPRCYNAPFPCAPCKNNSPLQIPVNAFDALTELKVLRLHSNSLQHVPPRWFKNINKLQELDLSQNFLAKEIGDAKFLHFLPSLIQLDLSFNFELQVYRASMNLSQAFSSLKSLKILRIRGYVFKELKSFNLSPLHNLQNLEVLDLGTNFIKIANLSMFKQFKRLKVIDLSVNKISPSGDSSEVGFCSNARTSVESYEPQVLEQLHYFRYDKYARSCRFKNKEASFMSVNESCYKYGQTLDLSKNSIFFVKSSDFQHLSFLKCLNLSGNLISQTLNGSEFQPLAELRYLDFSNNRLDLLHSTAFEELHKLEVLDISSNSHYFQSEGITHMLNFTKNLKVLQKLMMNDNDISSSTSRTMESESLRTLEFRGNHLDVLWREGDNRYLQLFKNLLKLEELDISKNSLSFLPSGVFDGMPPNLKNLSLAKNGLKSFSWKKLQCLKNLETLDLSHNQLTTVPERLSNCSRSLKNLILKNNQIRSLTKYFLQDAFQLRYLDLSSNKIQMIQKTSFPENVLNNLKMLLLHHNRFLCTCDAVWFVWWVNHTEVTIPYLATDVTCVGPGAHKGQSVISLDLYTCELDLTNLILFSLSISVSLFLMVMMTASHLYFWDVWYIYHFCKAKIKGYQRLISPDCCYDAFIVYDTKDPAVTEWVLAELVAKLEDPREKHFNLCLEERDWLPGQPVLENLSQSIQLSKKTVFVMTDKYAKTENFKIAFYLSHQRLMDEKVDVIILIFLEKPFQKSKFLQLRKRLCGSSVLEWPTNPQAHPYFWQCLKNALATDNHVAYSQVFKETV
The experiment can be described thus: HEK293-hTLR7 NFκB SEAP reporter assay. The class given is cell-based. Conditions: comparator 1b. In general terms: A reporter such as luciferase makes a cellular process visible.

Take `CCCCOc1nc(N)c2[nH]c(=O)n(C3CNC3)c2n1.Cl` [Compound 3a, 6-Amino-2-butoxy-9-(3-azetidinyl)-7,9-dihydro-8H-purin-8-one Hydrochloride]: the TNFα induction entry in experiment [1] is “did not induce measurable TNFα”.

In the case of `CCCCOc1nc(N)c2[nH]c(=O)n(CCN3CCNCC3)c2n1.Cl` [Compound 7a, 6-Amino-2-butoxy-9-(4-piperazinyl)ethyl-7,9-dihydro-8H-purin-8-one Hydrochloride], the “fold less active (hTLR7) than 1b” value in experiment [2] is 12 fold.
